Screening data deposited in PubChem by several laboratories.
Pemphigus Ab inh: blocks pemphigus antibody binding to human desmoglein-3 | P32926 | DSG3-coupled beads, scFv-anti-DSG3-GFP binding, flow cytometry; stronger effect = lower value | binding (percent of control), % at 10 µM | 310,000 tested, 0.48% active | AID 588358;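 active means binding more than 3 SD below its plate's average and above zero; inconclusive means below that plate limit but binding exactly zero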;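 further: hits lower antibody fragment binding to DSG3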
Target sequence (P32926 whole entry, looked up, the tested form may be a part): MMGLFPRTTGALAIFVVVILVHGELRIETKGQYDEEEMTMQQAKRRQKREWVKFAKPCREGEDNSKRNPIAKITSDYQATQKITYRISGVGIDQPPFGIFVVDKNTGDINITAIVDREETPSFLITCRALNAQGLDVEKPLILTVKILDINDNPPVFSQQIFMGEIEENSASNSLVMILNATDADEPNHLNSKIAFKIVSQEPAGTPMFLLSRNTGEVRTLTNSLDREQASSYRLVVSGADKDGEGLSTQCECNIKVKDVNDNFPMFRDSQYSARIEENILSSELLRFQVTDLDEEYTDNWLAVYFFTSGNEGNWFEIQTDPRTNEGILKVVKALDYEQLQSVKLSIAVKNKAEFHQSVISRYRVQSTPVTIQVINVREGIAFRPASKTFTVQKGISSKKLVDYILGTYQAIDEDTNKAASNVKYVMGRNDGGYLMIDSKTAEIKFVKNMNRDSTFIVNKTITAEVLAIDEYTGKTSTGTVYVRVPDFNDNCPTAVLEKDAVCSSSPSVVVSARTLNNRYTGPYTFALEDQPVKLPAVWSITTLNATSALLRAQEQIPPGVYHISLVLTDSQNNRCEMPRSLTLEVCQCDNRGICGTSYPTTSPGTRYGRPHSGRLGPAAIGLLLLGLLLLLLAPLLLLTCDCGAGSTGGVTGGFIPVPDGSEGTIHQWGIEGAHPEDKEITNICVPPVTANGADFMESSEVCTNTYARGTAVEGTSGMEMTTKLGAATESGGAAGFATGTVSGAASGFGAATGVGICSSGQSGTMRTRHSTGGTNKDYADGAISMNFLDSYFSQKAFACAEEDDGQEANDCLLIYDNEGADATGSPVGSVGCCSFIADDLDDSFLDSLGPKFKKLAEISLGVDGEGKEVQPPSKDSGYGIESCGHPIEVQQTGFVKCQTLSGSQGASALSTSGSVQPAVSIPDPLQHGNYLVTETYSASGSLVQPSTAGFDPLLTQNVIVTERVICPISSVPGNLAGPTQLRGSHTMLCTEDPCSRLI
Granule exo inh: lytic granule exocytosis inhibition. TALL-104 LAMP-1 surface exposure, flow cytometry; cells stimulated with thapsigargin and PMA. inhibition, % at 10 µM. 360,000 tested, 0.66% active;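 active means inhibition above about 55%, limit read from the data; inconclusive means no clear call, values can overlap the other calls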
H9c2 protect: myocardial damage modulation in H9c2 cells. H9c2 cardiomyocytes, H2O2 injury protection, ATPLite, 2 h. protection from H2O2 cell death, % at 20 µM. 360,000 tested, 0.63% active. AID 588492;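 active means compounds giving at least 50% protection of heart cells from peroxide-induced death in the single-dose screen, raw or plate-pattern-corrected value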
HNF4A DNA FP: change in binding of human HNF4 alpha to DNA; HNF4a-FITC DNA binding, fluorescence polarization, 1 h; activity change, % at 10 µM; 360,000 tested, 0.3% active; AID 1224865; in the data active means activity change above about 30%, passing the limit was not always enough
Myeloid diff 2: promotes myeloid progenitor differentiation; AID 624256; ER-HoxA9 myeloid progenitors, lysozyme-GFP differentiation, flow cytometry; calls only at 10 µM; 360,000 tested, 1% active;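 active means normalized GFP-positive differentiation at or above the plate's own cutoff, the solvent-only control mean plus 3 SD; inconclusive means no clear call, values can overlap the other calls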;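 further: cells exposed to compound for four days before flow analysis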
SENP1 FRET inh: SENP1 (human) catalytic domain inhibition | 360,000 tested, 0.21% active | inhibition, % at 10 µM | Q9P0U3 | recombinant SENP1 catalytic domain, CyPet-SUMO1-YPet FRET cleavage;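 active means inhibition at least 30% at 10 µM, raw YFP signal under a set limit, fluorescence ratio 0.5 to 1.5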
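Assay system: hSENP1 catalytic domain, recombinant. Amount: SENP1 enzyme, 20 pM final. Schedule: 50 min reaction, RT, dark. Technique: FRET, CFP and YFP emission. Control set: no-enzyme wells low, DMSO-plus-enzyme wells high control.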
Myeloid diff: myeloid differentiation induction; calls only; shares compounds with Myeloid diff 2; 2,300 tested, 2% active; ER-HoxA9 myeloid progenitors, GFP/Mac1 double-positive flow; AID 651706;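 active means share of green or green-and-red cells above 9 and 9% in run 1 or 4 and 3% in run 2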
GFP autofluor: compound fluorescence in myeloid differentiation counter-screen; ER-HoxA9 myeloid progenitors, no estrogen, GFP autofluorescence flow cytometry; vehicle wells 0%, positive control 100%; 2,300 tested, 7.4% active; AID 651707; fluorescence response, % (test concentration not listed); shares compounds with Myeloid diff 2;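 active means over 5% cells positive for green fluorescent reporter, or over 2% positive for both it and APC stain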
Hits are given with their value; n = inactive; u = inconclusive; x = no result given; + = active, no number. Most compounds without a hit are left out; they make up all but 3% or so of the library.

SMILES	Pemphigus Ab inh	Granule exo inh	H9c2 protect	HNF4A DNA FP	Myeloid diff 2	SENP1 FRET inh	Myeloid diff	GFP autofluor
C#CC[N+](C)(C)CCCCCCCC	n	n	n	n	n	n	n	n
Cc1ccsc1C(=O)N1CCC1(C)C(=O)NS(=O)(=O)c1ccc(Br)cc1 (centres undefined)	x	n	n	n	n	n	x	x
O=C(Cn1cncn1)NCCCc1ccccc1	n	n	n	n	n	n	x	x
O=C(Cn1c(=O)n(Cc2ccco2)c(=O)c2cc(Cl)ccc21)NCC1CCCO1 (centres undefined)	n	n	n	n	+	n	n	n
c1ccc(CCc2nn3c(Cn4nnc5ccccc54)nnc3s2)cc1	n	n	n	n	n	n	x	x
CC[n+]1c(/C=C/c2ccc(N(C)C)cc2)ccc2ccccc21	x	n	n	n	x	n	x	x
COc1cccc(CNC(=O)C(CCSC)NS(=O)(=O)c2ccc3c(c2)oc(=O)n3C)c1 (centres undefined)	n	n	n	n	n	n	n	5.8
CCOC(=O)N1CCN(C(=O)C2CCN(S(=O)(=O)N3CCCC3)CC2)CC1	n	n	n	n	+	n	n	n
CCOC(=O)c1c(N)sc2c1CCC(C)C2 (centres undefined)	n	n	n	n	+	n	n	n
O=c1[nH]c(SCc2ccccc2)nc2c1sc1ccccc12	n	n	n	n	+	n	n	n
CCc1ccc(NCc2cc3c(C)nn(-c4ccccc4)c3[nH]c2=O)cc1	n	n	n	n	n	n	x	x
N#CC(C#N)=c1ccc2c(c1)N1C(c3ccccc3)=CC(c3ccccc3)C3CCCCC31N=2 (centres undefined)	n	n	n	n	+	n	n	n
CCN(CC)C(=O)c1ccccc1NC(=O)CN1C(=O)c2ccccc2C1=O	n	n	n	n	n	n	x	x
COc1ccccc1C(=O)NNC1=C(C(=O)C(F)(F)F)CCC1	n	n	67	n	+	n	n	n
CCOC(=O)/C(=N\Nc1ccccc1[N+](=O)[O-])c1csc(N)n1	n	n	n	n	n	n	x	x
Cc1ccc2cc(C#N)c(SCC(=O)NNC(=O)Cc3ccccc3)nc2c1	n	n	n	n	+	n	n	n
COc1ccc(Cn2c(C)nc3c(c2=O)c2nc4ccccc4nc2n3Cc2ccco2)cc1	n	n	n	n	n	n	n	n
Cc1ccc(Nc2nnc(SCC(=O)NC3CCS(=O)(=O)C3)s2)c(C)c1 (centres undefined)	n	n	n	n	n	n	n	5.9
COc1cc(C2C3=C(CC(C)(C)CC3=O)Nc3ccccc3N2C(C)=O)cc(OC)c1OC (centres undefined)	n	n	n	n	n	n	n	n
Cc1ccc2nc(/C(C#N)=C\c3ccc(N4CCOCC4)o3)[nH]c2c1	n	n	n	n	+	n	n	29
CCOc1ccc(S(=O)(=O)Nc2ccccc2C(=O)N(C)C2CCN(C)CC2)cc1	n	n	n	n	n	n	n	n
CN(Cc1ccccc1Cl)C(=O)C1CCC(=O)N(C2CCCCCC2)C1 (centres undefined)	x	n	n	n	n	n	x	x
O=[N+]([O-])c1nccn1CCCCCCCCCCCN1CCOCC1	x	n	n	n	n	n	x	x
CCOC(=O)c1c(C)[nH]c(C)c1C(=O)COC(=O)/C=C/c1ccccc1[N+](=O)[O-]	x	n	n	n	+	n	n	n
Oc1ccc(/C=N/NC(=S)Nc2cccnc2)cc1	n	n	n	n	n	n	n	n
SMILES	Pemphigus Ab inh	Granule exo inh	H9c2 protect	HNF4A DNA FP	Myeloid diff 2	SENP1 FRET inh	Myeloid diff	GFP autofluor
O=C(O)C1CCCCC1C(=O)Nc1cccc(C(=O)N2CCCCC2)c1 (centres undefined)	n	n	n	n	+	n	n	n
C#CC[N+](C)(C)CCCCCCCCCC	n	n	n	n	u	n	x	x
C(#Cc1ccccc1)C[N+]1(CC#Cc2ccccc2)CCCC1	n	n	n	n	u	n	x	x
CN(Cc1ccc(Cl)cc1)C(c1cc2ccccc2o1)c1nnnn1C(C)(C)C (centres undefined)	x	n	x	n	n	n	x	x
CC(c1ccccc1)n1c(-c2cccs2)nc2c(c(=O)c3ccccc3n2C)c1=O (centres undefined)	n	n	n	n	n	n	x	x
Cc1ccc(C(=O)NCC(=O)OCC(=O)c2cc(C)n(Cc3ccco3)c2C)cc1	n	n	n	n	n	n	x	x
Cc1ccc(NC(=O)C(C)N2CCCc3ccccc32)cc1S(=O)(=O)N1CCOCC1 (centres undefined)	n	n	n	n	n	n	x	x
CC(=O)N/C(=C\c1ccccc1)C(=O)OCC(=O)N(C)C1CCS(=O)(=O)C1 (centres undefined)	n	n	n	n	n	n	x	x
Cc1ccc(C)c(SCC(=O)NC(=O)NC2CCCC2)c1	n	n	n	n	n	n	x	x
C=CCNc1nc(-c2cccs2)c(CC(=O)O)s1	n	n	n	n	n	n	x	x
N#Cc1c(NC(=O)CCn2cnc3ccccc3c2=O)oc(-c2ccccc2)c1-c1ccccc1	n	n	n	n	n	n	n	n
CCOc1cc(C(=S)N2CCOCC2)ccc1OC(=O)/C=C/c1ccc(OC)c(OC)c1	n	n	n	n	n	n	n	n
Cc1ncc(CSc2nc3ccccc3[nH]2)c(N)n1	n	n	n	n	n	n	x	x
Cc1ccc(S(=O)(=O)N(C)C)cc1NC(=O)C(C)OC(=O)C1CCCCC1 (centres undefined)	n	n	n	n	n	n	x	x
CC1CC(C)CN(CCCNC(=O)CCC(=O)N2CCOc3ccccc32)C1 (centres undefined)	n	n	n	n	n	n	n	n
CSc1ncnc2c1ncn2CCCNCCCN1CCCC1=O	n	n	n	n	+	n	n	n
O=C(COC(=O)c1cccs1)NCc1ccc2c(c1)OCO2	n	n	n	n	+	n	n	n
CC(=O)Nc1nc(-c2ccccc2)nc(-c2ccccc2OC(C)=O)n1	n	n	n	n	+	n	n	n
CCc1ccc(N2C(=O)CN(Cc3ccc(OC)c(OC)c3)C2=S)cc1	n	n	n	n	+	n	n	n
CC(=O)Nc1cc(-c2ccccc2Cl)cn2c(-c3ccc(S(C)(=O)=O)cc3)cnc12	x	n	n	n	+	n	n	n
CN(C)CCCn1c(N)c(C#N)c2nc3ccccc3nc21	n	n	n	n	n	n	n	n
CCCCNC(=O)CS(=O)Cc1nc(-c2ccc(C)cc2)oc1C (centres undefined)	n	n	n	n	n	n	x	x
CCNc1nc(NC(C)CC)nc(Oc2ccc(OCC)nn2)n1 (centres undefined)	n	n	n	n	n	n	x	x
